Test results from ChEMBL document CHEMBL1255542, “Reverse-benzamidine antimalarial agents: design, synthesis, and biological evaluation” (Bioorg Med Chem Lett, 2010).

Assays:
[1] = system: Plasmodium vinckei; experiment: Antimalarial activity against Plasmodium vinckei 279BY infected in Swiss mice (Mus musculus) assessed as reduction in parasitemia at 5 mg/kg, intraperitoneally; type: functional; set-up: scale not given: the % may be the effect or the level left; conditions: route intraperitoneal
Method in brief: (§1)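 Female Swiss mice infected with P. vinckei petteri 279BY on day 0. Dosing once daily on days 1–4 post infection, ip or po as given in each line, n = 3 per dose. Parasitemia measured on day 5 and expressed as decrease relative to untreated control. ED50 derived from the dose series.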

[2] = system: Plasmodium vinckei; experiment: Antimalarial activity against Plasmodium vinckei 279BY infected in Swiss mice (Mus musculus) dosed perorally for 4 consecutive days; type: functional; conditions: ip, in the assay text read “dosed intraperitoneally” for “dosed perorally”; method in brief: as §1
[3] = system: Plasmodium falciparum; experiment: Antimalarial activity against Plasmodium falciparum; type: functional, organism-based
Method in brief: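 Chloroquine-sensitive Nigerian strain of P. falciparum; inhibition of in vitro growth; IC50 taken as the mean of at least two independent experiments, each run in duplicate.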

[4] = system: Plasmodium vinckei; experiment: Antimalarial activity against Plasmodium vinckei 279BY infected in Swiss mice (Mus musculus) assessed as reduction in parasitemia at 180 mg/kg, po; type: functional; set-up: scale not given: the % may be the effect or the level left; method in brief: as §1

IC50 [3] [nM] | Compound | Activity [1] [%] | ED50 [2] [mg/kg] | Activity [4] [%]
6.7 | COc1ccc(C(=N)NCCCCCCCCCCCCNC(=N)c2ccc(OC)c(OC)c2)cc1OC.Cl.Cl | 40 | > 5 | –
6.6 | COc1cccc(C(=N)NCCCCCCCCCCCCNC(=N)c2cccc(OC)c2)c1.Cl.Cl | – | 5 | 42
39 | COc1cc(OC)cc(C(=N)NCCCCCCCCCCCCNC(=N)c2cc(OC)cc(OC)c2)c1.Cl.Cl | – | 5 | 20
14 | Cl.Cl.N=C(NCCCCCCCCCCCCNC(=N)c1ccc(N)cc1)c1ccc(N)cc1 | – | 2.2 | 58
10 | Cc1ccc(C(=N)NCCCCCCCCCCCCNC(=N)c2ccc(C)cc2)cc1.Cl.Cl | – | 3.1 | –
715 | N=C(NCCCCCCCCCCCCNC(=N)c1ccco1)c1ccco1 | – | – | –
26.5 | COc1ccc(C(=N)NCCCCCCCCCCCCNC(=N)c2ccc(OC)cc2)cc1.Cl.Cl | – | > 20 | –
24.5 | COc1ccccc1C(=N)NCCCCCCCCCCCCNC(=N)c1ccccc1OC.Cl.Cl | – | 12 | –
13.5 | Cl.Cl.N=C(NCCCCCCCCCCCCNC(=N)c1ccccc1)c1ccccc1 | – | > 10 | –

More lines, now with the values behind:

Compound | IC50 [3] [nM] | Activity [1] [%] | ED50 [2] [mg/kg] | Activity [4] [%]
CC(=N)NCCCCCCCCCCCCNC(C)=N.Cl.Cl | – | – | 3.1 | –
CCC(=N)NCCCCCCCCCCCCNC(=N)CC.Cl.Cl | 18 | – | > 10 | –
CC(C)C(=N)NCCCCCCCCCCCCNC(=N)C(C)C.Cl.Cl | 10.2 | – | 7 | –
Cl.Cl.N=C(NCCCCCCCCCCCCNC(=N)C1CC1)C1CC1 | 16 | – | 5 | –
Cl.Cl.NC(=O)NCCCCCCCCCCCCNC(N)=O | 9.15 | – | 8.5 | –
N=C(NCCCCCCCCCCCCNC(=N)c1ccc(C(F)(F)F)cc1)c1ccc(C(F)(F)F)cc1 | 455 | – | – | –
N=C(NCCCCCCCCCCCCNC(=N)c1ccc([N+](=O)[O-])cc1)c1ccc([N+](=O)[O-])cc1 | 520 | – | – | –
Cl.Cl.N=C(NCCCCCCCCCCCCNC(=N)c1ccc2c(c1)OCO2)c1ccc2c(c1)OCO2 | 55.5 | – | 12 | –
